Experimental data from ChEMBL document CHEMBL1138514, “Rhodamine inhibitors of P-glycoprotein: an amide/thioamide "switch" for ATPase activity” (J Med Chem, 2009).

How the values were obtained:
[1] = test system: CCN(CC)C(=O)c1ccc(-c2c3ccc(=[N+](C)C)cc-3[se]c3cc(N(C)C)ccc23)s1; assay: (§1) Induction of mouse cysteine-less MDR3 ATPase activity by apparent Michaelis-Menten constant
Summary of the method: (§2)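 Isolated P-gp ATPase activity is measured as inorganic phosphate released across a range of rhodamine concentrations. KM is the apparent Michaelis-Menten constant, the concentration giving half-maximal stimulation of ATPase activity.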

[2] = test system: CCN(CC)C(=O)c1ccc(-c2c3ccc(=[N+](C)C)cc-3sc3cc(N(C)C)ccc23)s1; assay: as §1; summary of the method: as §2
[3] = test system: CCN(CC)C(=O)c1ccccc1-c1c2ccc(=[N+](C)C)cc-2sc2cc(N(C)C)ccc12; assay: as §1; summary of the method: as §2
[4] = test system: CCOC(=O)c1ccc(-c2c3ccc(=[N+](C)C)cc-3sc3cc(N(C)C)ccc23)s1; assay: as §1; summary of the method: as §2
[5] = test system: CN(C)c1ccc2c(-c3ccc(CCl)cc3)c3ccc(=[N+](C)C)cc-3oc2c1; assay: as §1; summary of the method: as §2
[6] = test system: CN(C)c1ccc2c(-c3ccccc3C(=O)O)c3ccc(=[N+](C)C)cc-3sc2c1; assay: as §1; summary of the method: as §2
[7] = test system: CN(C)c1ccc2c(-c3ccsc3C(=O)O)c3ccc(=[N+](C)C)cc-3[se]c2c1; assay: as §1; summary of the method: as §2
[8] = test system: CN(C)c1ccc2c(CCCOc3ccccc3)c3ccc(=[N+](C)C)cc-3sc2c1; assay: as §1; summary of the method: as §2
[9] = test system: COC(=O)c1ccccc1-c1c2ccc(=[N+](C)C)cc-2sc2cc(N(C)C)ccc12; assay: as §1; summary of the method: as §2
[10] = test system: COc1ccc(-c2c3ccc(=[N+](C)C)cc-3sc3cc(N(C)C)ccc23)cc1OC; assay: as §1; summary of the method: as §2
[11] = test system: COc1cccc(-c2c3ccc(=[N+](C)C)cc-3[se]c3cc(N(C)C)ccc23)c1; assay: as §1; summary of the method: as §2
[12] = test system: COc1ccc(-c2c3ccc(=[N+](C)C)cc-3[se]c3cc(N(C)C)ccc23)cc1OC; assay: not read
[13] = test system: COc1ccc(-c2c3ccc(=[N+](C)C)cc-3sc3cc(N(C)C)ccc23)cc1; assay: not read
[14] = test system: CCN(CC)C(=O)c1ccc(-c2c3ccc(=[N+](C)C)cc-3[se]c3cc(N(C)C)ccc23)s1; assay: not read
[15] = test system: CN(C)c1ccc(-c2c3ccc(=[N+](C)C)cc-3[te]c3cc(N(C)C)ccc23)cc1; assay: not read
[16] = test system: CN(C)c1ccc2c(-c3ccc(C(=O)O)s3)c3ccc(=[N+](C)C)cc-3[te]c2c1; assay: not read
[17] = test system: CN(C)c1ccc2c(-c3ccc(C(=O)O)s3)c3ccc(=[N+](C)C)cc-3sc2c1; assay: not read
[18] = test system: CN(C)c1ccc2c(-c3ccc(N4CCOCC4)cc3)c3ccc(=[N+](C)C)cc-3sc2c1; assay: not read
[19] = test system: CN(C)c1ccc2c(-c3ccccc3)c3ccc(=[N+](C)C)cc-3[te]c2c1; assay: not read
[20] = test system: CN(C)c1ccc2c(-c3ccsc3C(=O)O)c3ccc(=[N+](C)C)cc-3[se]c2c1; assay: not read
[21] = test system: CN(C)c1ccc2c(-c3ccsc3C(=O)O)c3ccc(=[N+](C)C)cc-3sc2c1; assay: not read
[22] = test system: CN(C)c1ccc2c(CCCOc3ccccc3)c3ccc(=[N+](C)C)cc-3sc2c1; assay: not read
[23] = test system: CN(C)c1cccc(-c2c3ccc(=[N+](C)C)cc-3[se]c3cc(N(C)C)ccc23)c1; assay: not read
[24] = test system: CN(C)c1cccc(-c2c3ccc(=[N+](C)C)cc-3[te]c3cc(N(C)C)ccc23)c1; assay: not read
[25] = test system: COc1ccc(-c2c3ccc(=[N+](C)C)cc-3sc3cc(N(C)C)ccc23)cc1OC; assay: not read
[26] = test system: COc1cccc(-c2c3ccc(=[N+](C)C)cc-3[se]c3cc(N(C)C)ccc23)c1; assay: not read
[27] = test system: COc1cccc(-c2c3ccc(=[N+](C)C)cc-3[te]c3cc(N(C)C)ccc23)c1; assay: not read
[28] = test system: C[N+](C)=c1ccc2c(-c3ccccc3)c3cc4c5c(c3[te]c-2c1)CCCN5CCC4; assay: not read

Substance: ATP-dependent translocase ABCB1 (Mus musculus)
- Km [1]: 3.6 µM
- Km [2]: 3.4 µM
- Km [3]: 5.7 µM
- Km [4]: 156 µM
- Km [5]: 77 µM
- Km [6]: 56 µM
- Km [7]: 29 µM
- Km [8]: 6 µM
- Km [9]: 266 µM
- Km [10]: 35 µM
- Km [11]: 44 µM
- Km [12]: 67 µM
- Km [13]: 75 µM

Substance: ATP-dependent translocase ABCB1 (Homo sapiens)
- Km [14]: 0.68 µM
- Km [15]: 9 µM
- Km [16]: 9.6 µM
- Km [17]: 140 µM
- Km [18]: 10 µM
- Km [19]: 8.3 µM
- Km [20]: 56 µM
- Km [21]: 111 µM
- Km [22]: 3.2 µM
- Km [23]: 3.5 µM
- Km [24]: 2 µM
- Km [12]: 8.3 µM
- Km [25]: 4.9 µM
- Km [26]: 3.3 µM
- Km [27]: 3.2 µM
- Km [28]: 4.4 µM
